Columns and labels:
[1] = Metabolic stability in human serum assessed as full length product remaining after 10 mins by HPLC; format: ADME, cell-free; details: read-out: Stability
In short: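 About 0.5 A260 units compound in 1% human serum in PBS, 37 °C; aliquot taken at 10 min, analysed by anion-exchange HPLC for percent intact full-length product.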

[2] = target: T1, Toll-like receptor 8 (Homo sapiens) (UniProt Q9NR97); assay: Activation of human TLR8 expressed in HEK293XL assessed as fold induction of NF-kappaB activity at 50 ug/ml after 18 hrs by reporter gene assay relative to control
T1 sequence (whole entry): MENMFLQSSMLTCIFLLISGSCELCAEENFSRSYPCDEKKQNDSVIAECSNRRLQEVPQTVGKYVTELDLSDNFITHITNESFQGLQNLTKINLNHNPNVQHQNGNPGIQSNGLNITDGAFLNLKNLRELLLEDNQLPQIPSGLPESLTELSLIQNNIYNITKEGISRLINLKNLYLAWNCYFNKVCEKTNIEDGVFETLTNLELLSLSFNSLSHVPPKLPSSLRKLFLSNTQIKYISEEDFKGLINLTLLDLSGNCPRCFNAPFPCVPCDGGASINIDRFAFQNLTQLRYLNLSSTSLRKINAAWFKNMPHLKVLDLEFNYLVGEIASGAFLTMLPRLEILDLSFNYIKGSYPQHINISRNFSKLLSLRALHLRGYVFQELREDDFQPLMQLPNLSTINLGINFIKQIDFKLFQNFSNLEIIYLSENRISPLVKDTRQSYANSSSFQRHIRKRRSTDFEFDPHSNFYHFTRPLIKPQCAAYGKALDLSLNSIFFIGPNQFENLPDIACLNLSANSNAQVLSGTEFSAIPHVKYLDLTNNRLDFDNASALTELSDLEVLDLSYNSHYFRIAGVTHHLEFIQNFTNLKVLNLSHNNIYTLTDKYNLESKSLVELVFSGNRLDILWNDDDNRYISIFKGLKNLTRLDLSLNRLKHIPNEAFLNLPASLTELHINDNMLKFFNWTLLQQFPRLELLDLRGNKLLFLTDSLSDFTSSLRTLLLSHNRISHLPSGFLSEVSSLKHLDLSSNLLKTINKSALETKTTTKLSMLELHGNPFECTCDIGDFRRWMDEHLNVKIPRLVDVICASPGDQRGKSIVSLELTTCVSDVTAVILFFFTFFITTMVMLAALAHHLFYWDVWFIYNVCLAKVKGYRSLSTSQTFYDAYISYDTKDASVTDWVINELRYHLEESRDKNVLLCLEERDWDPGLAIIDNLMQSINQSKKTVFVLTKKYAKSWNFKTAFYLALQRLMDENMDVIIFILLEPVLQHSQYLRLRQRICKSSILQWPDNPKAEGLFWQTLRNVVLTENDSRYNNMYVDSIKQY
In short: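 HEK293 cells stably expressing human TLR7 or TLR8, transiently transfected with SEAP reporter plasmid; medium replaced, SIMRA compounds added, 18 h incubation. Supernatant SEAP measured by QuantiBlue; expressed as fold increase in NF-κB activity over PBS control. Tabulated data at 50 μg/mL, representative of three independent experiments.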

remaining at 10 min [1] [%]	fold change (FC) [2]	Compound
86	4.6	Nc1ccn([C@@H]2O[C@H](COP(=O)(S)O[C@H]3[C@@H](O)[C@H](n4cnc5c(N)ncnc54)O[C@@H]3COP(=O)(S)O[C@H]3[C@@H](O)[C@H](n4ccc5c(=O)[nH]c(N)nc54)O[C@@H]3COP(=O)(S)O[C@H]3[C@@H](O)[C@H](n4ccc(=O)[nH]c4=O)O[C@@H]3CO)[C@@H](OP(=O)(S)OC[C@H]3O[C@@H](n4ccc5c(=O)[nH]c(N)nc54)[C@H](O)[C@@H]3OP(=O)(S)OC[C@H]3O[C@@H](n4cnc5c(N)ncnc54)[C@H](O)[C@@H]3OC[C@H]3O[C@@H](n4ccc(=O)[nH]c4=O)[C@H](O)[C@@H]3OP(=O)(S)ON[C@H]3O[C@@H](n4ccc5c(=O)[nH]c(N)nc54)[C@H](O)[C@@H]3OP(=O)(S)OC[C@H]3O[C@@H](n4cnc5c(N)ncnc54)[C@H](O)[C@@H]3OP(=O)(S)OC[C@H]3O[C@@H](n4ccc(=O)[nH]c4=O)[C@H](O)[C@@H]3OP(=O)(S)OC[C@H]3O[C@@H](n4ccc(=O)[nH]c4=O)[C@H](O)[C@@H]3OP(=O)(S)OCC(O)COP(=O)(S)O[C@H]3[C@@H](O)[C@H](n4ccc(=O)[nH]c4=O)O[C@@H]3COP(=O)(S)O[C@H]3[C@@H](O)[C@H](n4ccc(=O)[nH]c4=O)O[C@@H]3COP(=O)(S)O[C@H]3[C@@H](O)[C@H](n4cnc5c(N)ncnc54)O[C@@H]3COP(=O)(S)O[C@H]3[C@@H](O)[C@H](n4ccc5c(=O)[nH]c(N)nc54)O[C@@H]3NOP(=O)(S)O[C@H]3[C@@H](O)[C@H](n4ccc(=O)[nH]c4=O)O[C@@H]3CO[C@H]3[C@@H](O)[C@H](n4cnc5c(N)ncnc54)O[C@@H]3COP(=O)(S)O[C@H]3[C@@H](O)[C@H](n4ccc5c(=O)[nH]c(N)nc54)O[C@@H]3COP(=O)(S)O[C@H]3[C@@H](O)[C@H](n4ccc(N)nc4=O)O[C@@H]3COP(=O)(S)O[C@H]3[C@@H](O)[C@H](n4cnc5c(N)ncnc54)O[C@@H]3COP(=O)(S)O[C@H]3[C@@H](O)[C@H](n4ccc5c(=O)[nH]c(N)nc54)O[C@@H]3COP(=O)(S)O[C@H]3[C@@H](O)[C@H](n4ccc(=O)[nH]c4=O)O[C@@H]3CO)[C@H]2O)c(=O)n1 (some centres undefined)
63	0.7	Nc1ccn([C@@H]2O[C@H](COP(=O)(S)O[C@H]3[C@@H](O)[C@H](n4ccc(N)nc4=O)O[C@@H]3COP(=O)(S)O[C@H]3[C@@H](O)[C@H](n4cnc5c(N)ncnc54)O[C@@H]3COP(=O)(S)O[C@H]3[C@@H](O)[C@H](n4ccc5c(=O)[nH]c(N)nc54)O[C@@H]3COP(=O)(S)O[C@H]3[C@@H](O)[C@H](n4ccc(=O)[nH]c4=O)O[C@@H]3COP(=O)(S)O[C@H]3[C@@H](O)[C@H](n4ccc(=O)[nH]c4=O)O[C@@H]3COP(=O)(S)O[C@H]3[C@@H](O)[C@H](n4ccc(N)nc4=O)O[C@@H]3COP(=O)(S)O[C@H]3[C@@H](O)[C@H](n4cnc5c(N)ncnc54)O[C@@H]3CO)[C@@H](OP(=O)(S)OC[C@H]3O[C@@H](n4ccc(=O)[nH]c4=O)[C@H](O)[C@@H]3OP(=O)(S)OC[C@H]3O[C@@H](n4ccc5c(=O)[nH]c(N)nc54)[C@H](O)[C@@H]3OP(=O)(S)OC[C@H]3O[C@@H](n4ccc(=O)[nH]c4=O)[C@H](O)[C@@H]3OP(=O)(S)OCC(O)COP(=O)(S)O[C@H]3[C@@H](O)[C@H](n4ccc(=O)[nH]c4=O)O[C@@H]3COP(=O)(S)O[C@H]3[C@@H](O)[C@H](n4ccc5c(=O)[nH]c(N)nc54)O[C@@H]3COP(=O)(S)O[C@H]3[C@@H](O)[C@H](n4ccc(=O)[nH]c4=O)O[C@@H]3COP(=O)(S)O[C@H]3[C@@H](O)[C@H](n4ccc(N)nc4=O)O[C@@H]3COP(=O)(S)O[C@H]3[C@@H](O)[C@H](n4ccc(N)nc4=O)O[C@@H]3COP(=O)(S)O[C@H]3[C@@H](O)[C@H](n4cnc5c(N)ncnc54)O[C@@H]3COP(=O)(S)O[C@H]3[C@@H](O)[C@H](n4ccc5c(=O)[nH]c(N)nc54)O[C@@H]3COP(=O)(S)O[C@H]3[C@@H](O)[C@H](n4ccc(=O)[nH]c4=O)O[C@@H]3COP(=O)(S)O[C@H]3[C@@H](O)[C@H](n4ccc(=O)[nH]c4=O)O[C@@H]3COP(=O)(S)O[C@H]3[C@@H](O)[C@H](n4ccc(N)nc4=O)O[C@@H]3COP(=O)(S)O[C@H]3[C@@H](O)[C@H](n4cnc5c(N)ncnc54)O[C@@H]3CO)[C@H]2O)c(=O)n1 (some centres undefined)

— ChEMBL document CHEMBL1154352, “Toll-like receptor 7 selective synthetic oligoribonucleotide agonists: synthesis and structure-activity relationship studies” (J Med Chem, 2009)
